Compound activity as filed in PubChem BioAssay.
TRPC6 act = mouse TRPC6 channel activation; HEK293-TRPC6 membrane potential dye fluorescence; active compounds read high; B-score at 10 µM; 310,000 compounds, 0.13% hits; AID 2550;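 active means B-score of the integrated fluorescence ratio above library mean plus 3 SD, and starting fluorescence ratio within library mean plus 5 SD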;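 further: higher score means more depolarization so channel activation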
Target sequence (Q61143 whole entry, looked up): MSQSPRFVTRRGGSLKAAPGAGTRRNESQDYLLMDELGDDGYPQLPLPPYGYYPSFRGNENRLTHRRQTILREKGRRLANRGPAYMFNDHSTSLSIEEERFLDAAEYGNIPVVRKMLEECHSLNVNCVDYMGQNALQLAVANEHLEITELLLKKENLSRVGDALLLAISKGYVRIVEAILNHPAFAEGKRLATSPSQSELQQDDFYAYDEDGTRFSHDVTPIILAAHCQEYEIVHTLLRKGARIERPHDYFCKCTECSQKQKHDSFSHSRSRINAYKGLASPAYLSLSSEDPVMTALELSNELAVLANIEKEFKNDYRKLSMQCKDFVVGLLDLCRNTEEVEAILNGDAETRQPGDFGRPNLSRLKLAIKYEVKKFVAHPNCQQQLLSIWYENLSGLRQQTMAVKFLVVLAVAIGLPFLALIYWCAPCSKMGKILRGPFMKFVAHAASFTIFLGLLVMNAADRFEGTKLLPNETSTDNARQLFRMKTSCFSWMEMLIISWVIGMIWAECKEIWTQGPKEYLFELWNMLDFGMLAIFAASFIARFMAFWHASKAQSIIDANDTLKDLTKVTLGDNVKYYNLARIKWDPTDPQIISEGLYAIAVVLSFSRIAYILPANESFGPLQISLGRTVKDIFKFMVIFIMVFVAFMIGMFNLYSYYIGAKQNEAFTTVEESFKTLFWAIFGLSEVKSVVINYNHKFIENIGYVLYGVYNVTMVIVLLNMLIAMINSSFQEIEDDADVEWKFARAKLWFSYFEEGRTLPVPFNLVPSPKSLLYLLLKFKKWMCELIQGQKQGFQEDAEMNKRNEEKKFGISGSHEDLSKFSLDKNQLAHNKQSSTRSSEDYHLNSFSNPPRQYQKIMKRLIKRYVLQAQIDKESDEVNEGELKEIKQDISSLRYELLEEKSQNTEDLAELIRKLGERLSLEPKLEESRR
TRPC4 act = activators of mouse TRPC4 channel. HEK293 TRPC4beta/mu-opioid, Fluo4 calcium fluorescence; active compounds read high. B-score at 10 µM. 310,000 compounds, 0.49% hits. AID 2237;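 active means B-score above 5 SD of library B-scores, and initial fluorescence ratio not above library mean plus 5 SD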;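 further: positive B-score marks a calcium rise read as TRPC4 activation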
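System: HEK293 cells stably co-expressing mouse TRPC4beta and mu-opioid receptor; Schedule: Fluo4 dye loading 45 min at room temperature, 110 s recording; Detection: Fluo4 fluorescence, kinetic; Evaluation: B-scored integrated calcium fluorescence ratio; Controls: buffer (low) and maximal DAMGO (high).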
Platelet DG rel = modulates dense granule release in human platelets; human platelet-rich plasma, SFLLRN dense granule ATP release, luminescence; inhibition, %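 (compounds screened at 7.5 µM in platelet-rich plasma)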; 300,000 compounds, 0.22% hits; AID 1663;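 active means mean replicate score, as percent of positive control, at or above 50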
TRPC4 inh = blocks the mouse TRPC4 cation channel; Q9QUQ5; HEK293 TRPC4beta/mu-opioid, DAMGO-evoked Fluo4 calcium flux; active compounds read low; B-score at 10 µM; AID 2247; 300,000 compounds, 0.39% hits;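 active means B-score over 3 SD under the library average, no early fluorescence shift, positive overall ratio signal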
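test system = HEK293 cells with stable TRPC4beta plus mu-opioid receptor expression | detection = Fluo4 Ca2+ flux fluorescence | read-out = integrated fluorescence ratio relative to baseline, converted to per-well B score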
TRPC4 PAM = allosterically enhances the mouse TRPC4 cation channel; B-score at 10 µM; Q9QUQ5; HEK293 TRPC4beta/mu-opioid, DAMGO EC20, Fluo-4 Ca2+ flux; active compounds read high; 310,000 compounds, 0.42% hits;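 active means B-score of calcium response area above 5 SD of library B-scores, with initial fluorescence ratio within 5 SD of library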
TRPC6 inh = blocks the mouse TRPC6 cation channel; B-score at 10 µM; Q61143; AID 2553; 310,000 compounds, 1.1% hits; HEK293-TRPC6, membrane potential dye, ACh-evoked depolarization; active compounds read low;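 active means B-score under library mean minus 3 SD, initial fluorescence not abnormally high, positive integrated signal ratio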;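 further: B-score derived from integrated fluorescence ratio over the kinetic read; more negative B-score means stronger inhibition of depolarization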
TRPC4 spec 2 = second selectivity test of TRPC6 inhibitors: effect on mouse TRPC4. shares compounds with TRPC6 inh. HEK293 TRPC4/MOR, membrane potential dye fluorescence; channel activated by saturating DAMGO dose. inhibition, % at 10 µM. 920 compounds, 42% hits. AID 2776;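 active means compounds whose fluorescence signal differed from control wells by over 3 SD, either direction, in both duplicate plates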
TRPC4 spec = mouse TRPC4 off-target activity of TRPC6 inhibitors | activity change, negative = inhibition, % at 10 µM | shares compounds with TRPC6 inh | 920 compounds, 61% hits | HEK293 TRPC4/mu-opioid, membrane potential fluorescence | AID 2777;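 active means rise or fall in signal beyond 3 SD of buffer-only wells in both replicate plates, either sign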;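 further: integrated kinetic ratio of fluorescence range over baseline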
HEK293 MPD ctr 2-1 = second counter-screen for TRPC6 inhibitors: parental HEK293 cells; shares compounds with TRPC6 inh; parental HEK293 membrane potential dye fluorescence; maximal acetylcholine challenge after compound addition; signal change vs control, % at 10 µM; 920 compounds, 31% hits; AID 2779;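 active means membrane potential signal moving either way by over 3 SD of the maximum-effect control, in both duplicate plates, meaning non-specific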
HEK293 MPD ctr-1 = parental HEK293 nonspecific activity of TRPC6 inhibitors. shares compounds with TRPC6 inh. AID 2780. membrane potential signal change, % at 10 µM. parental HEK293 membrane potential dye fluorescence. 920 compounds, 60% hits;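 active means membrane potential signal shifting up or down by more than 3 SD of buffer-only wells, on both duplicate plates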
HEK293 MPD ctr-2 = counter-screen for TRPC6 modulators: effect in parental HEK293 cells | shares compounds with TRPC6 inh | membrane potential dye fluorescence | membrane potential signal change, % at 10 µM | 2,400 compounds, 51% hits | AID 488924;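 active means membrane potential signal moves up or down beyond 5 SD from buffer-only wells, on both duplicate plates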
HEK293 MPD ctr 2-2 = second check of TRPC6 modulator effects in parental HEK293 cells. shares compounds with TRPC6 inh. membrane potential dye fluorescence; after compound, maximal acetylcholine stimulation. inhibition, % at 10 µM. 2,400 compounds, 14% hits. AID 488926;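 active means membrane potential signal drops by more than 5 SD from the mean control signal, in both duplicate plates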
TRPC4/MOR mod = mouse TRPC4 off-target activity of TRPC6 modulators; AID 488927; percent change from control (negative = decrease, positive = increase), % at 10 µM; HEK293 TRPC4/mu-opioid, membrane potential fluorescence; 2,400 compounds, 69% hits; shares compounds with TRPC6 inh;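 active means membrane potential signal moved up or down beyond 5 SD of buffer control wells, in both duplicate plates, actives on both sides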
TRPC4/MOR inh 2 = second check of whether TRPC6 modulators also affect mouse TRPC4; 2,400 compounds, 55% hits; AID 488928; inhibition, % at 10 µM; HEK293 TRPC4/mu-opioid, membrane potential dye fluorescence; stimulated with maximal-effect DAMGO; shares compounds with TRPC6 inh;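 active means drop in membrane potential signal beyond 5 SD of the control wells in both duplicate plates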;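 further: TRPC4 counter screen for TRPC6 hits run under conditions tuned for TRPC6 not TRPC4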
TRPC6 block conf = confirmation of mouse TRPC6 inhibitors; 3,300 compounds, 43% hits; HEK293-TRPC6, membrane potential dye, ACh-evoked depolarization; AID 488960; shares compounds with TRPC6 inh; inhibition, % at 10 µM;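 active means fluorescence ratio falls more than 5 SD below the full-stimulation control mean, in both duplicate runs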;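 further: integrated fluorescence ratio of peak minus minimum over baseline after agonist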
TRPC6 act conf = confirmation of mouse TRPC6 activators; shares compounds with TRPC6 inh; HEK293-TRPC6 membrane potential dye fluorescence, FDSS; activation, % at 10 µM; 2,800 compounds, 11% hits;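 active means ratio signal rise beyond 5 SD above unstimulated control wells' mean, seen in both duplicate runs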
Of the large screens only hits and unclear results are named; the others gave an inactive call (follow-up assays come after a bar, where shown). In the library only some 2.5% were active in any assay of this set; here they are far more common.

COCCSc1nc(N)c2c3c(sc2n1)CN(C)CC3	TRPC6 inh -9.43 | HEK293 MPD ctr-2 -148.5% | HEK293 MPD ctr 2-2 inactive | TRPC4/MOR mod -29.0% | TRPC4/MOR inh 2 30.0% | TRPC6 block conf inactive | TRPC6 act conf inactive
CN1CCN(c2nc3c(c(=O)n(C)c(=O)n3C)n2CCSc2nnnn2-c2ccccc2)CC1	TRPC6 inh -7.3 | HEK293 MPD ctr-2 -114% | HEK293 MPD ctr 2-2 100% | TRPC4/MOR mod -41% | TRPC4/MOR inh 2 56% | TRPC6 block conf 50% | TRPC6 act conf inactive
CN(C)C=Nc1c(Br)cc(Br)c2nonc12	TRPC6 act 25 | HEK293 MPD ctr-2 984% | HEK293 MPD ctr 2-2 inactive | TRPC4/MOR mod 136% | TRPC4/MOR inh 2 inactive | TRPC6 block conf inactive | TRPC6 act conf 190%
CON(C)c1nc(OCC#N)nc(N(C)C)n1	none
O=C(Cn1[nH]c(=O)c2ccccc2c1=O)Nc1ccc(-c2nnc3n2CCCCC3)cc1	none
Cc1cc(Cl)ccc1OCC(=O)NCCC(=O)O	TRPC6 inh -6.6 | TRPC4 spec 2 inactive | TRPC4 spec inactive | HEK293 MPD ctr 2-1 inactive | HEK293 MPD ctr-1 inactive | TRPC6 block conf inactive | TRPC6 act conf inactive
Fc1ccc(-c2cn(-c3ccccc3)c3[n+]2CCS3)cc1	none
O=C(c1ccco1)N1CCCC(c2nc3c(nnn3Cc3cccc(Cl)c3)c(=O)[nH]2)C1 (stereo unspecified)	TRPC6 inh -5.2 | HEK293 MPD ctr-2 inactive | HEK293 MPD ctr 2-2 inactive | TRPC4/MOR mod 17% | TRPC4/MOR inh 2 inactive | TRPC6 block conf 50% | TRPC6 act conf inactive
CN1CCN(/N=C/c2nc(-c3ccc(Cl)cc3)n3ccccc23)CC1	TRPC6 inh -5.27 | HEK293 MPD ctr-2 -164.5% | HEK293 MPD ctr 2-2 inactive | TRPC4/MOR mod -35.5% | TRPC4/MOR inh 2 40.5% | TRPC6 block conf inactive | TRPC6 act conf inactive
COCCn1c(C)cc(C(=O)CSc2nc(C)nc3sc4c(c23)CCC4)c1C	none
O=C(N/N=C/c1cccc([N+](=O)[O-])c1)c1cc[n+](CCO)cc1	TRPC6 inh -5.7 | HEK293 MPD ctr-2 -88% | HEK293 MPD ctr 2-2 inactive | TRPC4/MOR mod -22% | TRPC4/MOR inh 2 inactive | TRPC6 block conf inactive | TRPC6 act conf inactive
Cc1ccc(OC(C)C(=O)N2CC(=O)Nc3ccccc32)cc1 (stereo unspecified)	TRPC6 act 15 | HEK293 MPD ctr-2 inactive | HEK293 MPD ctr 2-2 inactive | TRPC4/MOR mod inactive | TRPC4/MOR inh 2 inactive | TRPC6 act conf 136%
CN1CCN(/N=C/c2nc(-c3ccccc3)n3ccccc23)CC1	none
CC(=O)c1ccccc1Oc1cc(NN2CCCCC2)c([N+](=O)[O-])cc1[N+](=O)[O-]	TRPC6 inh -5.98 | HEK293 MPD ctr-2 inactive | HEK293 MPD ctr 2-2 inactive | TRPC4/MOR mod inactive | TRPC4/MOR inh 2 31.5% | TRPC6 block conf inactive | TRPC6 act conf inactive
CC(C)[C@H](Nc1ccc(C(F)(F)F)cc1[N+](=O)[O-])C(=O)O	none
COc1ccc(CCNC(=S)c2ccccc2)cc1OC	none
Nc1cccc([N+](=O)[O-])c1	none
O=C(CN1CCCC1)Nc1ccc(-c2nc3cc(NC(=O)CN4CCCC4)ccc3o2)cc1	TRPC6 act 11.8 | HEK293 MPD ctr-2 218.5% | HEK293 MPD ctr 2-2 inactive | TRPC4/MOR mod 27.5% | TRPC4/MOR inh 2 inactive | TRPC6 block conf inactive | TRPC6 act conf 76.0%
C/C(Cn1ncc(N2CCOCC2)c(Cl)c1=O)=N\O	none
Cc1ccc(S(=O)(=O)Oc2ccccc2/C=N/O)cc1	none
O=C(CC1C(=O)NCCN1C(=O)Nc1ccc(C(F)(F)F)cc1)Nc1ccc(F)cc1 (stereo unspecified)	TRPC6 inh -5 | HEK293 MPD ctr-2 -106% | HEK293 MPD ctr 2-2 inactive | TRPC4/MOR mod -18% | TRPC4/MOR inh 2 45% | TRPC6 block conf inactive | TRPC6 act conf inactive
CS(=O)(=O)N(CC(=O)N1CCc2ccccc2C1)Cc1ccccc1	TRPC6 inh -6.5 | HEK293 MPD ctr-2 inactive | HEK293 MPD ctr 2-2 inactive | TRPC4/MOR mod 12% | TRPC4/MOR inh 2 inactive | TRPC6 block conf inactive
Cc1ccc(C)c(S(=O)(=O)N2CCCCC2CCNC(=O)C(=O)NCc2ccccc2)c1 (stereo unspecified)	none
COc1ccccc1N1CC(O)=C(c2nc3ccccc3c(=O)[nH]2)C1=N	TRPC6 inh -5 | HEK293 MPD ctr-2 inactive | HEK293 MPD ctr 2-2 inactive | TRPC4/MOR mod 9.0% | TRPC4/MOR inh 2 inactive | TRPC6 block conf inactive
Cc1oc(-c2ccccc2F)nc1CN1CCC(C(=O)NC2CCCc3ccccc32)CC1 (stereo unspecified)	TRPC6 inh -8.8 | TRPC4 spec 2 34% | TRPC4 spec 29% | HEK293 MPD ctr 2-1 293% | HEK293 MPD ctr-1 9.1% | TRPC6 block conf inactive | TRPC6 act conf inactive
CCCSc1nc(N)c2c3c(sc2n1)CN(C)CC3	TRPC6 inh -7.11 | HEK293 MPD ctr-2 -111.5% | HEK293 MPD ctr 2-2 inactive | TRPC4/MOR mod -26.5% | TRPC4/MOR inh 2 inactive | TRPC6 block conf inactive | TRPC6 act conf inactive
